Results from PubChem BioAssay AID623895 (Broad Institute, 2012).
The source made the active and inactive calls.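 Rule for the calls: active = compounds with an ATP-loss curve whose half-maximal dose stays within twice the top dose, in every run; inconclusive = mixed run calls, weak flat effects or poor fits; inactive = the rest, including opposite-direction effects.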

Assay: viability loss of SR-BI expressing CHO cells – cell-based, 24 h, ATP luminescence, dry powder, set 6, cytotoxicity control for SR-BI HDL uptake inhibitor project, dose response (AID 623895)
Conditions: ldlA[mSR-BI] CHO cells viability, ATP luminescence, 24 h; at 35 µM (top of the series)
How it was run: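 Timing: 24 h at 37 °C, read after 10 min; material: ldlA[mSR-BI] cells; input: 4,000 cells per well; technique: ATP luminescence (Cell Titer Glo); dosing: 8 compound concentrations; buffer or medium: Ham's F12 growth medium with 10% FCS; read-out basis: viability IC50 from dose-response fit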

CO[C@@H]1CN(C)C(=O)c2ccc(NC(=O)C3CC3)cc2OC[C@@H](C)N(Cc2ccncc2)C[C@H]1C
activity change, negative = cytotoxicity: -2.35% (inactive)

Cc1ccccc1-c1ccc2c(c1)O[C@@H](CN(C)C(=O)Nc1ccc(F)cc1)[C@H](C)CN([C@@H](C)CO)S2(=O)=O
activity change, negative = cytotoxicity: -23.7% (inactive)

C[C@@H]1CN([C@H](C)CO)C(=O)c2cc(NC(=O)Cc3cn(C)c4ccccc34)ccc2O[C@H]1CN(C)C(=O)Nc1ccc(F)cc1
activity change, negative = cytotoxicity: -16.3% (inactive)

O=C(C[C@@H]1CC[C@@H](NC(=O)CC2CC2)[C@H](CO)O1)NCc1ccc(Cl)cc1
activity change, negative = cytotoxicity: -2.93% (inactive)

Cc1noc(C)c1S(=O)(=O)Nc1ccc2c(c1)C(=O)N([C@H](C)CO)C[C@@H](C)[C@H](CN(C)S(=O)(=O)c1ccc(Cl)cc1)O2
activity change, negative = cytotoxicity: -15.6% (inactive)

C[C@@H]1CN([C@H](C)CO)C(=O)c2cc(NC(=O)Cc3cn(C)c4ccccc34)ccc2O[C@H]1CN(C)Cc1ccc(C(=O)O)cc1
activity change, negative = cytotoxicity: -1% (inactive)

CNC[C@@H]1Oc2ccc(NC(=O)Cc3cn(C)c4ccccc34)cc2C(=O)N([C@H](C)CO)C[C@H]1C
activity change, negative = cytotoxicity: 14.8% (inactive)

COc1cc(OC)cc(C(=O)Nc2nc(-c3ccc4c(c3)CCN4C(=O)CN3CCOCC3)cs2)c1
activity change, negative = cytotoxicity: 3.74% (inactive)

C[C@@H]1CN([C@H](C)CO)C(=O)c2cc(NC(=O)Nc3ccccc3)ccc2O[C@H]1CN(C)S(=O)(=O)c1ccc(Cl)cc1
activity change, negative = cytotoxicity: -34.8% (inactive)

COc1ccc(-c2nnn(CC(=O)N(C3CCCCC3)C(C)C(=O)NC3CCCCC3)n2)cc1OC (stereo not drawn)
activity change, negative = cytotoxicity: -9.26% (inactive)

C[C@@H]1CN([C@H](C)CO)C(=O)c2cc(NC(=O)C3CCCCC3)ccc2O[C@H]1CN(C)S(=O)(=O)c1ccc(Cl)cc1
activity change, negative = cytotoxicity: -30.6% (inactive)

C[C@@H]1CN([C@H](C)CO)C(=O)c2cc(NC(=O)c3ccncc3)ccc2O[C@H]1CN(C)S(=O)(=O)c1ccc(Cl)cc1
activity change, negative = cytotoxicity: 4.97% (inactive)

C[C@@H]1CN([C@H](C)CO)C(=O)c2cc(NS(=O)(=O)c3cn(C)cn3)ccc2O[C@H]1CN(C)S(=O)(=O)c1ccc(Cl)cc1
activity change, negative = cytotoxicity: 1.24% (inactive)

C[C@@H]1CN([C@@H](C)CO)C(=O)Cc2cc(NS(=O)(=O)c3cn(C)cn3)ccc2O[C@H]1CN(C)Cc1ccc(Cl)c(Cl)c1
activity change, negative = cytotoxicity: 3.09% (inactive)

C[C@@H]1CN([C@H](C)CO)C(=O)c2cc(NC(=O)Cc3cn(C)c4ccccc34)ccc2O[C@H]1CN(C)S(=O)(=O)c1cccs1
activity change, negative = cytotoxicity: -7.16% (inactive)

O=C(O)CC(C(=O)Nc1cccc(C(F)(F)F)c1)C1CCCO1 (stereo not drawn)
activity change, negative = cytotoxicity: -9.62% (inactive)

C[C@@H]1CN([C@H](C)CO)C(=O)c2cc(NS(=O)(=O)c3ccc(F)cc3)ccc2O[C@H]1CN(C)S(=O)(=O)c1ccc(Cl)cc1
activity change, negative = cytotoxicity: -2.92% (inactive)

C[C@@H]1CN([C@H](C)CO)C(=O)c2cc(NC(=O)Cc3cn(C)c4ccccc34)ccc2O[C@H]1CN(C)C
activity change, negative = cytotoxicity: 6.87% (inactive)

C[C@@H]1CN([C@H](C)CO)C(=O)c2cc(NC(=O)Cc3cn(C)c4ccccc34)ccc2O[C@H]1CN(C)S(C)(=O)=O
activity change, negative = cytotoxicity: -4.79% (inactive)

C[C@H](CO)N1C[C@H](C)[C@H](CN(C)S(=O)(=O)c2ccc(Cl)cc2)Oc2ccc(NC(=O)Cc3cn(C)c4ccccc34)cc2C1=O
activity change, negative = cytotoxicity: -19.8% (inactive)

C[C@@H]1CN([C@H](C)CO)C(=O)Cc2cc(NC(=O)Cc3cn(C)c4ccccc34)ccc2O[C@H]1CN(C)S(=O)(=O)c1ccc(F)cc1
activity change, negative = cytotoxicity: -0.321% (inactive)

C[C@@H]1CN([C@H](C)CO)C(=O)c2cc(NC(=O)Cc3cn(C)c4ccccc34)ccc2O[C@H]1CN(C)Cc1ccc(-c2ccccc2)cc1
activity change, negative = cytotoxicity: -34.9% (inactive)

C[C@@H]1CN([C@H](C)CO)C(=O)c2cc(NC(=O)Cc3cn(C)c4ccccc34)ccc2O[C@H]1CN(C)Cc1ccc2c(c1)OCO2
activity change, negative = cytotoxicity: -15% (inactive)

CCCNC(=O)N(C)C[C@@H]1Oc2cc(-c3cncnc3)ccc2S(=O)(=O)N([C@@H](C)CO)C[C@@H]1C
activity change, negative = cytotoxicity: -5.43% (inactive)

C[C@@H]1CN([C@H](C)CO)C(=O)c2cc(NC(=O)Cc3cn(C)c4ccccc34)ccc2O[C@@H]1CN(C)S(=O)(=O)c1ccc(Cl)cc1
activity change, negative = cytotoxicity: -21.3% (inactive)

C[C@@H]1CN([C@@H](C)CO)C(=O)Cc2cc(NC(=O)CCCN(C)C)ccc2O[C@H]1CN(C)Cc1ccncc1
activity change, negative = cytotoxicity: 0.314% (inactive)

COc1ccc(NC(=O)N(C)C[C@@H]2Oc3ccc(NC(=O)Cc4cn(C)c5ccccc45)cc3C(=O)N([C@H](C)CO)C[C@H]2C)cc1
activity change, negative = cytotoxicity: 13.1% (inactive)

C[C@H]1CN([C@@H](C)CO)C(=O)c2cc(NC(=O)Cc3cn(C)c4ccccc34)ccc2O[C@@H]1CN(C)S(=O)(=O)c1ccc(Cl)cc1
activity change, negative = cytotoxicity: -20.1% (inactive)

C[C@@H]1CN([C@H](C)CO)C(=O)c2cc(NC(=O)CCN3CCOCC3)ccc2O[C@H]1CN(C)S(=O)(=O)c1ccc(Cl)cc1
activity change, negative = cytotoxicity: 19.5% (inactive)

C[C@@H]1CN([C@H](C)CO)C(=O)c2cc(NC(=O)Cc3cn(C)c4ccccc34)ccc2O[C@H]1CN(C)CC1CCCCC1
activity change, negative = cytotoxicity: -22.1% (inactive)

Cc1noc(C)c1NC(=O)N(C)C[C@@H]1Oc2ccc(NC(=O)Cc3cn(C)c4ccccc34)cc2C(=O)N([C@H](C)CO)C[C@H]1C
activity change, negative = cytotoxicity: 10.5% (inactive)

CC(C)CN(C(=O)COC(=O)C12CC3CC(CC(O)(C3)C1)C2)C1CCS(=O)(=O)C1 (stereo not drawn)
activity change, negative = cytotoxicity: -14.1% (inactive)

Cc1ccc(OCc2cc(C(=O)N3CCCC(O)C3)no2)cn1 (stereo not drawn)
activity change, negative = cytotoxicity: -19.7% (inactive)

C[C@H](CO)N1C[C@H](C)[C@H](CN(C)C)Oc2c(NS(C)(=O)=O)cccc2C1=O
activity change, negative = cytotoxicity: 4.96% (inactive)

CC(=O)Nc1ccc(Cl)c(C(=O)Nc2ccc(N3CCN(C(=O)OC(C)(C)C)CC3)cc2)c1
activity change, negative = cytotoxicity: -29.2% (inactive)

C[C@@H]1CN([C@H](C)CO)C(=O)c2cc(NC(=O)C3CCOCC3)ccc2O[C@H]1CN(C)S(=O)(=O)c1ccc(Cl)cc1
activity change, negative = cytotoxicity: -5.21% (inactive)

C[C@@H]1CN([C@H](C)CO)C(=O)c2cc(NC(=O)Cc3cn(C)c4ccccc34)ccc2O[C@H]1CN(C)S(=O)(=O)c1ccc(Cl)cc1
activity change, negative = cytotoxicity: -19.8% (inactive)

COc1ccc(CN(C)C[C@@H]2Oc3ccc(NC(=O)CCCN(C)C)cc3C(=O)N([C@H](C)CO)C[C@H]2C)cc1
activity change, negative = cytotoxicity: 12.2% (inactive)

C[C@@H]1CN([C@H](C)CO)C(=O)c2cc(N(C)C)ccc2O[C@H]1CN(C)S(=O)(=O)c1ccc(Cl)cc1
activity change, negative = cytotoxicity: -23.7% (inactive)

O=C1C2C3C=CC(C3)C2C(=O)N1c1cccc(N2C(=O)C3C4C=CC(C4)C3C2=O)n1 (stereo not drawn)
activity change, negative = cytotoxicity: -8.55% (inactive)

C[C@@H]1CN([C@@H](C)CO)C(=O)Cc2cc(N(C)C)ccc2O[C@@H]1CN(C)Cc1ccc(C(=O)O)cc1
activity change, negative = cytotoxicity: 4.97% (inactive)

C[C@H](CO)N1C[C@H](C)[C@@H](CN(C)S(=O)(=O)c2ccc(Cl)cc2)Oc2ccc(NC(=O)Cc3cn(C)c4ccccc34)cc2C1=O
activity change, negative = cytotoxicity: -25.3% (inactive)

C[C@H]1CN([C@@H](C)CO)C(=O)c2cc(NC(=O)Cc3cn(C)c4ccccc34)ccc2O[C@H]1CN(C)S(=O)(=O)c1ccc(Cl)cc1
activity change, negative = cytotoxicity: -23.6% (inactive)
